# Screens (PubChem)
# tolC growth inh: E. coli tolC mutant growth inhibition. E. coli BW25113 tolC mutant growth, OD615. growth inhibition, % at 10 µM (by protocol). 65,000 compounds, 2.2% hits;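 active = growth inhibition at or above a cutoff equal to the mean over every tested compound plus 3 SD, cut at about 60% in these data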;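 also: growth measured after 20 h incubation at 37 °C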
#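 Test system: E. coli BW25113 ΔtolC::kan bacteria | Medium: Kanamycin-containing LB broth (50 µg/mL) | Dosing: One dose of 10 µM final | Times: 20 h incubation with compound, 37 °C | Detection: Optical density read at 615 nm | Read-out basis: Percent growth inhibition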
# Ecoli WT expand: blocks growth of wild type E. coli BW25113; OD600 absorbance; growth inhibition, % at 100 µM; 98,000 compounds, 0.15% hits;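 active = growth inhibition above about 50% at one test dose, limit read from the data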;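 also: growth measured after 20 h incubation at 37 °C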
# HePTP inh: human HePTP phosphatase inhibition | recombinant HePTP phosphatase activity, OD absorbance | P35236 | 110,000 compounds, 0.64% hits | AID 521 | inhibition, % at 20 µM; in the data active = inhibition above about 50%;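 also: plate controls were vehicle for no effect and reference inhibitor for full effect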
# Target sequence (P35236 whole entry, looked up): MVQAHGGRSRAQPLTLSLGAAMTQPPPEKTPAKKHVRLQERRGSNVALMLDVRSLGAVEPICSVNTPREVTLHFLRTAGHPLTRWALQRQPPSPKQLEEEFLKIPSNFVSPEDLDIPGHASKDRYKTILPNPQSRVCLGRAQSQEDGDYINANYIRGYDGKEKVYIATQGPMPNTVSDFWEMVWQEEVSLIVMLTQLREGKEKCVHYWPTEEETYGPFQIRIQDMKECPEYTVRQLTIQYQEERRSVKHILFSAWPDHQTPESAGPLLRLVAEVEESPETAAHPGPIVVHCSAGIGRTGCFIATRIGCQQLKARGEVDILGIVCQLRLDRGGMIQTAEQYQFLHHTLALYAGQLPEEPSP
# PostGolgi yeast: growth inhibition of a yeast mutant, post-Golgi transport screen | post-Golgi transport phenotypic cell assay | inhibition, % at 10 µM | 98,000 compounds, 0.9% hits | AID 739;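 also: yeast cells grown in 1536-well plates; yeast grown about 18 h at 30C before absorbance read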
# PLAP act: activates human placental alkaline phosphatase | P05187 | purified PLAP enzyme, luminescent substrate read-out; stronger effect = higher value | activation fold at 20 µM | 96,000 compounds, 1.2% hits | AID 696; in the data active = activation fold above about 2
# PostGolgi ctrl: growth of the yeast control strain, post-Golgi counter-screen; efflux-deficient yeast background strain, growth absorbance A615, 16 h; inhibition, % at 10 µM; 98,000 compounds, 5% hits; AID 738
# * = called active by the depositor; . = no result shown. A selection: hits, their analogues and other compounds. The true share with any hit is near 5.4%. Rule as the data show it, unless noted: active = inhibition above about 30%; inactive = the rest.
SMILES,tolC growth inh,Ecoli WT expand,HePTP inh,PostGolgi yeast,PLAP act,PostGolgi ctrl
CCC(=O)NCCn1ccc2ccccc21,.,4,.,12,1,2
CCOC(=O)CSc1nnc(-c2cccc(OC)c2)n1-c1ccccc1,.,.,94*,.,.,.
Cc1nn2c(c1-c1ccc(Cl)cc1)N=C(c1ccco1)CC2c1ccccc1 (stereo not given),.,-7,.,23,1.3,35*
CCC(C)n1ncn(-c2ccc(N3CCN(c4ccc(OCC5COC(Cn6cncn6)(c6ccc(Cl)cc6Cl)O5)cc4)CC3)cc2)c1=O (stereo not given),8,.,11,.,.,.
Cc1cccc(OCC(=O)Nc2cccc(C(F)(F)F)c2)c1C,.,.,-11,.,.,.
CC(=O)C1=C(O)C(=O)N(CCN(C)C)C1c1ccc(O)cc1 (stereo not given),.,.,-19,.,.,.
CCOc1ccc(S(=O)(=O)Nc2cccnc2)c2ccccc12,.,.,8,.,.,.
O=C(/C=C/c1ccccc1)N1CCN(c2nc3ccc([N+](=O)[O-])cc3s2)CC1,.,.,4,.,.,.
CCCN1CCC2(CC1)C(C#N)=C(N)Oc1c2sc2nc(C)cc(C)c12,.,-4,.,-3,1.7,-6
Cn1cccc1/C=N/n1cnnc1,5,5,5,11,0.9,3
Cc1ccc(-c2nc3ccccc3[nH]2)cc1NC(=S)NC(=O)c1ccccc1Br,.,-5,.,6,1.1,37*
CCCC(C(=O)c1ccccc1)n1cncn1 (stereo not given),-19,0,-6,2,0.9,-11
O=C(NC1CCCCC1)C(c1cccs1)N(C(=O)Cc1c[nH]c2ccccc12)c1ccc(F)cc1 (stereo not given),.,-13,.,-6,1,48*
CCOc1ccc(NS(=O)(=O)c2ccc(Br)cc2)cc1,.,.,6,.,.,.
O=C(C1CCCO1)N1CCN(S(=O)(=O)c2ccccc2)CC1 (stereo not given),-6,-6,1,-16,1,36*
Cc1ccc(-c2nc(C#N)c(NCCc3ccccn3)o2)cc1,4,-1,-10,0,1,33*
COc1ccc(Br)cc1-n1c(=O)[nH]c2cc(C(F)(F)F)ccc21,.,.,-1,.,.,.
COc1ccc(-c2nc(C)c(C(C)=O)n2O)cc1OC,10,2,-4,-1,1.1,13
Cc1ccnc(N2CCC(C(=O)Nc3ccc(Oc4ccccc4)cc3)CC2)n1,-19,-2,8,-6,1,0
O=C(Nc1cc(C(F)(F)F)cc(C(F)(F)F)c1)c1cccc([N+](=O)[O-])c1,.,.,5,.,.,.
COc1cc(/C=C2\C(=O)NN(c3ccccc3)C2=O)ccc1OS(=O)(=O)c1ccccc1,.,.,0,.,.,.
CCOC(=O)c1[nH]c2ccc(OC)cc2c1NC(=O)CCN1CCc2ccccc2C1,7,2,7,8,1.5,32*
CC(C)(C)C(=O)C(Cc1ccccc1)n1cncn1 (stereo not given),.,-2,.,51*,0.9,45*
COc1cc2c(cc1OC)CN(C(=O)CCCN1C(=O)c3ccccc3C1=O)CC2,5,-2,-3,19,1,18
C/C(=N\N=C(/N)SC1CC(=O)N(c2ccc(Cl)c(Cl)c2)C1=O)c1cccs1 (stereo not given),.,-6,.,102*,1.2,57*
SMILES,tolC growth inh,Ecoli WT expand,HePTP inh,PostGolgi yeast,PLAP act,PostGolgi ctrl
CCCCOC(=O)CSc1nnc(-c2ccc(Cl)cc2Cl)o1,73*,11,2,-1,1.1,16
COc1ccc(S(=O)(=O)NCCSCc2cccc(C)c2)cc1Br,.,-20,.,0,0.8,37*
Cc1ccc(-c2cc(-c3ccccc3)c3c(N)c(S(C)(=O)=O)sc3n2)cc1,.,-7,.,6,1.7,31*
O=C(NCc1ccc2c(c1)OCO2)C1CCN(Cc2cnn(-c3ccccc3)c2-n2cccc2)CC1,2,-1,-2,0,2.5*,6
ON=Cc1cccn1-c1ccccc1,-7,11,5,30*,1,-1
C=CCn1c(SCc2c(C)noc2C)nc2sc(C)c(C)c2c1=O,.,-13,.,-4,1.1,35*
CC(=O)Nc1ccc(S(=O)(=O)N2CCC(n3cnc4cc(F)ccc43)CC2)cc1,19,6,7,6,1.2,-5
CSC1=C(C#N)C(c2ccccc2Cl)C2=C(N1)c1ccccc1C2=O (stereo not given),.,-5,.,0,1.1,4
O=C(COc1ccc(S(=O)(=O)NC2CCCCC2)cc1Cl)Nc1ccc2c(c1)OCO2,.,0,.,-2,1,43*
Clc1ccc(OCc2nn3c(C4CCCCC4)nnc3s2)c(Cl)c1,15,-7,-6,1,1.1,39*
CCc1ccc2oc(=O)cc(CN3CCN(c4ccc(F)cc4)CC3)c2c1,1,-11,3,13,1.1,38*
COc1ccc(C2/C(=C(/O)c3ccc(Cl)cc3)C(=O)C(=O)N2CCCC(=O)O)cc1 (stereo not given),.,.,-12,.,.,.
CC(C)N1CC(O)=C(c2nc3ccccc3[nH]2)C1=N,-1,11,3,12,2.5*,-3
Cc1ccc(NS(=O)(=O)c2ccc3c(c2)OCCO3)cc1,.,.,8,.,.,.
CCn1cnc2sc(C(=O)N3CCN(Cc4ccc5c(c4)OCO5)CC3)c(C)c2c1=O,-9,-3,2,0,1.2,15
CCn1c(SCC(=O)Nc2ccc3c(c2)oc2ccccc23)nnc1-c1ccc(N)cc1,.,-5,.,42*,1.5,18
O=S1(=O)CCC(NC(=S)N=Nc2c(O)[nH]c3ccccc23)C1 (stereo not given),.,.,-3,.,.,.
N#Cc1nc(-c2cccs2)oc1NCC1CCCO1 (stereo not given),-1,11,14,6,0.9,39*
Cc1c(C)n(C(=O)CSc2nc3ccccc3[nH]2)c2ccccc12,.,-8,.,-2,1.5,31*
CCCCCCn1c(C)nc2c(c1=O)c1nc3ccccc3nc1n2/N=C/c1ccco1,.,-8,.,-8,2*,-1
Cc1csc(NC(=O)CSc2ncnc3c2cnn3-c2ccccc2Cl)n1,61*,2,8,1,1.4,32*
CC(C)(C)n1nnnc1C(c1cccs1)N1CCN(c2ccccc2)CC1 (stereo not given),.,-8,.,8,1,36*
C/C(=N\Nc1nc2c(s1)CCCC2)c1ccccc1,.,-3,.,-3,2.3*,20
CC(Oc1ccc(Cl)cc1Cl)C(=O)Nc1c(Cl)cccc1Cl (stereo not given),.,.,-6,.,.,.
O=C(CN1CCC(O)(c2ccc3c(c2)OCO3)CC1)N1CCOCC1,-21,-9,-5,-5,0.9,2
COc1ccccc1-n1c(SCC(=O)Nc2ccccc2C)nc(O)cc1=O,-6,-2,4,8,1.4,37*
COc1ccc(C(=O)Nc2ccc(Br)cc2F)c(OC)c1,.,.,-6,.,.,.
Cc1nc(NC(=O)CN2CCOCC2)sc1-c1ccccc1,5,3,-9,-4,1.1,-15
O=C(O)CCCCCN1C(=O)C(=O)/C(=C(/O)c2ccc(F)cc2)C1c1ccc(Cl)cc1 (stereo not given),.,.,-7,.,.,.
